NR2E3 ag-1: activates human photoreceptor nuclear receptor NR2E3; Q9Y5X4; GST-NR2E3/biotin-RetCOR TR-FRET, 1536-well; inhibition of corepressor binding, % at 4.78 µM; 320,000 tested, 0.12% active; AID 2300;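 active = percent inhibition above the cutoff of mean plus 3 SD of all tested compounds, set per screening campaign, cut at about 20% in these data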;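 note: 0% = DMSO wells and 100% = biotin wells as full block of FRET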
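Test system: GST-NR2E3 and biotin-RetCOR proteins | Quantity: 1.35 nM GST-tagged NR2E3 final | Medium: Tris pH 7.5 | Also added: 7 nM biotin-RetCOR | Dosing: Compound at 4.8 µM, single dose | Timing: 5 h at 4 °C | Detection: Time-resolved FRET | Read-out basis: Percent inhibition | Benchmarks: Biotin wells as high control, 0.6% DMSO wells as low control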
Rev-erbA mod: modulators of human Rev-erb alpha DNA binding; P20393; Rev-erbα–FITC-DNA binding, fluorescence polarization, 90 min; activity, % at 10 µM; 370,000 tested, 0.79% active;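 active = activity above about 14%, limit read from the data; passing the limit was not always enough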;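 note: 0% = DMSO wells with 35 nM protein and 100% = DMSO wells with 750 nM protein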
Target sequence (P20393 whole entry, looked up): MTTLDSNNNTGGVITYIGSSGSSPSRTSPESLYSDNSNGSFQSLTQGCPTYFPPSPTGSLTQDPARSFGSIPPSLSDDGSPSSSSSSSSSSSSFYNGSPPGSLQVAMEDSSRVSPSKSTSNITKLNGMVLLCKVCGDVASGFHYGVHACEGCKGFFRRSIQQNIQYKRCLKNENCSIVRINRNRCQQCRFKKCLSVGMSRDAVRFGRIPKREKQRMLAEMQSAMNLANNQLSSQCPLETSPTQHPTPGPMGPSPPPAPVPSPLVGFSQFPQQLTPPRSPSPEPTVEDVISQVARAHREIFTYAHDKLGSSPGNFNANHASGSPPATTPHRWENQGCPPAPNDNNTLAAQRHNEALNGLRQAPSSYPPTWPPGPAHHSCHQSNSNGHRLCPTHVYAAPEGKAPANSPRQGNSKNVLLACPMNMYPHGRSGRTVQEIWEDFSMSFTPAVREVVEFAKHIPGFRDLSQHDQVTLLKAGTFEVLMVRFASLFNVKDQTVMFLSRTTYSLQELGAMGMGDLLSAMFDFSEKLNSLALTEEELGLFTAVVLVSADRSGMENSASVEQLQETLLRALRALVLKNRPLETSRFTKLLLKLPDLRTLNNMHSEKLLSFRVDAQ
PG9 Ab binder: small molecules binding HIV-1 gp120 antibody PG9. 360,000 tested, 0.43% active. TR-FRET gp120-PG9 antibody binding. inhibition, % at 6.7 µM; in the data active = inhibition above about 8.5%
NR2E3 ag-2: human photoreceptor-specific nuclear receptor agonism; Q9Y5X4; CHO-S Gal4-NCOR/VP16-NR2E3 two-hybrid, luciferase; inhibition of corepressor binding, % at 3.98 µM; 360,000 tested, 0.35% active;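 active = inhibition above the mean of all tested compounds plus 3 SD, cut at about 70% in these data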;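 note: 0% = DMSO with NR2E3 transfected cells and 100% = cells lacking NR2E3 construct; higher means lower luciferase signal from less NR2E3 corepressor binding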
PG9 binder conf: PG9 antibody binding, confirmed | shares compounds with PG9 Ab binder | TR-FRET PG9 antibody binding, biochemical | inhibition, % at 6.7 µM | 1,500 tested, 90% active | AID 651571; in the data active = inhibition above about 9%
PGV04 Ab binding: PGV04 control antibody binding, counter-screen; TR-FRET PGV04 antibody-gp120 binding, biochemical; 1,500 tested, 95% active; inhibition, % at 6.7 µM; shares compounds with PG9 Ab binder; in the data active = inhibition above about 9.5%
PG9 bind DR: PG9 antibody binding, dose response. shares compounds with PG9 Ab binder. TR-FRET PG9 antibody-gp120 binding inhibition. IC50, µM. 95 tested, under 10 active; in the data active = IC50 below about 10 µM
PGV04 binding DR: counter-screen for PG9 binders: binding to control antibody PGV04. 95 tested, 20% active. TR-FRET binding to control antibody PGV04. shares compounds with PG9 Ab binder. IC50, µM
PG126 DR counter: binds control antibody PG126 in PG9 counter-screen | shares compounds with PG9 Ab binder | TR-FRET binding to antibody PG126, counterscreen | IC50, µM | 95 tested, 20% active
Rev-erbA confirm: Rev-erb alpha (human) modulation, hit confirmation; shares compounds with Rev-erbA mod; Rev-erb alpha FITC-DNA binding, fluorescence polarization, 90 min; activation, % at 25 µM; 3,000 tested, 61% active; AID 1259319;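 active = activation at or above a set limit, or at least 3 SD above the negative control mean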;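 note: 0% = 35 nM protein with DMSO and 100% = 750 nM protein high control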
RORg DNA counter: counter-screen for Rev-erb alpha modulators: RORgamma DNA binding; shares compounds with Rev-erbA mod; 910 tested, 8% active; purified RORgamma protein-FITC-DNA binding, fluorescence polarization; IC50, µM; AID 1259320;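 active = Compounds whose fitted half-maximal concentration for disrupting protein-DNA binding is below 10 micromolar; the record names Rev-erb in its text, so the target is in doubt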
* hit, by the source's call; i = inactive; . = no result shown. This is a sample that favours compounds with a hit; in the whole collection about 1.5% have one here. Cut-off read from the data, not from the text of the source, unless noted: active = IC50 below about 9 µM; inactive = the rest.

SMILES	NR2E3 ag-1	Rev-erbA mod	PG9 Ab binder	NR2E3 ag-2	PG9 binder conf	PGV04 Ab binding	Rev-erbA confirm	others
Cc1cc(C)cc(OCc2nc3ncc(Br)cc3[nH]2)c1	4.4	61.9*	34.4*	-70.7	47.4*	62.6*	38.5*	RORg DNA counter=>40
COC(=O)c1c(NC(=O)c2ccccc2N(C)S(=O)(=O)c2ccccc2)sc2c1CCCC2	.	4.5	1.5	-13.4	.	.	.
c1ccc2nc(-c3ccc(N4CCOCC4)cc3)ccc2c1	10.1	90.4*	38.7*	-73.5	44.8*	41.7*	63.6*	PG9 bind DR=>67;PGV04 binding DR=3.66*;PG126 DR counter=4.17*;RORg DNA counter=>40
CCOC(=O)CSc1nc(N)c(C#N)c(-c2ccc(OC)cc2)c1C#N	0.8	75.6*	62.7*	-20.6	67.7*	23.4*	55.5*	PG9 bind DR=7.63*;PGV04 binding DR=6.08*;PG126 DR counter=6.98*
CCC(=O)c1cn(CC(=O)Nc2ccccc2F)c2ccccc12	2.4	5.0	-1.7	19.4	.	.	.
Nc1c(S(=O)(=O)c2cccc(Cl)c2)c2nc3ccccc3nc2n1CCN1CCOCC1	0.4	32.3*	11.1*	-2.8	3.4	4.4	3.8
COc1cccc(C(=O)NCCS(=O)(=O)NCc2ccc(Cl)cc2)c1	3.7	-6.0	-1.2	32.7	.	.	.
CCc1ccc(NC(=O)CSc2nc3ncc(Br)cc3[nH]2)cc1	3.0	58.8*	10.7*	-41.0	27.1*	38.4*	51.7*	RORg DNA counter=i
Cc1cc(C(=O)CSc2nnc(-c3ccccc3)n2-c2ccccc2)c(C)n1-c1ncn[nH]1	-1.0	-0.3	2.6	12.5	.	.	.
O=C(CSc1ccccc1)N1CCC(Oc2cccnc2)CC1	.	-2.1	.	.	.	.	.
Cc1ccc2nc(SCC(=O)Nc3cc(C)on3)c(C)cc2c1	-5.1	39.6*	17.7*	-4.1	26.1*	43.9*	20.6*
CCCCCCCCCCCCCCCC(=O)OCC(O)[C@H]1OC(=O)C(O)=C1O (stereo not given in full)	.	-0.4	.	.	.	.	.
COc1ccccc1CNC(=O)COC(=O)c1cccnc1SCC(=O)NCc1ccccc1OC	9.5	46.7*	18.9*	-17.1	29.5*	42.9*	31.1*	RORg DNA counter=>40
CCC(=O)c1cn(CC(=O)Nc2cc(C)ccc2C)c2ccccc12	6.5	31.6*	18.9*	-0.7	15.7*	22.2*	21.2*
COc1ccccc1NC(=O)CSc1nc2ccccc2c(=O)n1C	5.8	-1.0	-1.6	15.6	.	.	.
Cc1ccc(-n2nnnc2SCC(=O)c2ccc3c(c2)NC(=O)CO3)c(C)c1	1.1	25.3*	13.3*	-1.1	10.8*	30.5*	23.5*
Nc1cc(=O)[nH]c(SC/C=C/c2ccccc2)n1	-3.1	-1.3	0.0	12.2	.	.	.
CCOC(=O)c1nn(-c2cccc(OC)c2)c2nc(CC)c(C#N)c(=O)n12	-0.5	37.3*	27.5*	-0.3	21.3*	25.2*	16.3
Cc1cc(OCC(=O)Nc2cccnc2)c2c(C)c(C)c(=O)oc2c1	-57.3	19.1*	15.0*	-2.2	14.0*	16.3*	-0.4
O=C(Cn1[nH]c(=O)c2ccccc2c1=O)NCC1COc2ccccc2O1 (stereo not given)	1.3	3.5	-0.6	2.4	.	.	.
O=C(COC(=O)c1cccnc1SCC(=O)NCc1ccccc1)NCc1ccccc1	14.7	53.2*	31.7*	-24.8	37.3*	53.3*	52.3*	RORg DNA counter=>40
CCOCCn1c(=NC(=O)c2ccc(S(=O)(=O)N3CCOCC3)cc2)sc2cc(S(N)(=O)=O)ccc21	5.0	6.6	-1.1	-34.0	.	.	.
C=CCNC(=O)c1ccc(Cn2c(=S)[nH]c3cc4c(cc3c2=O)OCO4)cc1	-54.2	58.4*	23.4*	9.7	15.6*	31.4*	64.3*	RORg DNA counter=i
Cn1c(-c2ccc(C=O)s2)nc2c3ccccc3c3ccccc3c21	-2.4	134.8*	8.9*	-52.1	6.1	7.8	113.8*
Cc1noc(C)c1C(C)C1=CCCCC1 (stereo not given)	.	-0.7	.	.	.	.	.
SMILES	NR2E3 ag-1	Rev-erbA mod	PG9 Ab binder	NR2E3 ag-2	PG9 binder conf	PGV04 Ab binding	Rev-erbA confirm	others
Cn1c(NC(=O)c2cccc(Cn3cc(Cl)cn3)c2)nc2ccccc21	0.9	25.1*	50.8*	-121.4	37.0*	53.3*	0.8
CC(=O)Nc1sc(C)c(C)c1C(=O)OCC(=O)NCc1ccc(F)cc1	5.3	17.1*	9.3*	-22.4	13.2*	19.3*	15.5*
COc1ccc(CCN(C)c2ccc(S(=O)(=O)N3CCCC3)cc2[N+](=O)[O-])cc1OC	-1.0	4.3	-0.6	0.0	.	.	.
Cc1ccc(-n2c(SCC(=O)NCc3ccco3)nc3sc4c(c3c2=O)CC(C)(C)SC4)cc1	-1.2	70.9*	15.9*	-29.6	19.8*	31.5*	64.0*	RORg DNA counter=5.64*
CC1CCN(C(=O)CN(c2ccccc2)S(=O)(=O)N(C)C)CC1	0.2	-1.8	-1.3	-3.5	.	.	.
Cc1cc(N2CCOc3ccccc32)nc2ccccc12	.	2.8	.	.	.	.	.
CC1CN(S(=O)(=O)c2ccc(C(=O)Nc3nc(-c4cc5ccccc5o4)cs3)cc2)CC(C)O1 (stereo not given)	-1.2	64.3*	63.4*	-3.6	71.0*	79.2*	11.8
O=S(=O)(c1ccccc1Br)N(Cc1cn(Cc2ccccc2)nn1)C1CC1	.	-10.7	.	.	.	.	.
CC(C)C(=O)Nc1cccc(C(=O)OCC(=O)c2ccc(Cl)cc2Cl)c1	-1.3	18.9*	53.1*	-41.6	40.3*	58.2*	9.4
c1ccc(-c2c[nH]c3ccc(OCCN4CCOCC4)c(-c4ccccc4)c23)cc1	.	6.5	.	.	.	.	.
O=C(CSc1ncnc2c1oc1ccccc12)NCc1ccc(F)cc1	2.8	395.1*	51.1*	-22.8	25.1*	74.0*	434.4*	RORg DNA counter=i
CCC[C@H]1[C@@H](NC(=O)c2cccnc2)CC[C@@]23CCCN2C(=O)CCC[C@@H]13	.	9.1	.	.	.	.	.
CC(C)N(Cc1nccn1C)C(=O)c1cc(COc2ccc3ncccc3c2)on1	0.3	-3.9	0.2	15.2	.	.	.
O=C(CSc1ncnc2c1oc1ccccc12)Nc1cccc(F)c1	0.7	343.4*	68.6*	-44.9	67.2*	87.5*	321.8*	RORg DNA counter=i
O=C(CSc1nc2ccccc2c(=O)[nH]1)Nc1ccc([N+](=O)[O-])cc1	.	0.9	0.7	0.9	.	.	.
